Assay results collected from several papers.
Protocols differ between the studies behind these lines.

CCN1CCN(Cc2ccc(NC(=O)c3ccc(C)c(NC(=O)c4cncc(-c5cccs5)c4)c3)cc2C(F)(F)F)CC1 gave a Cmax of 582 ng/mL (mouse; plasma; intraperitoneal; 15 mg/kg; single dose).
With CC(=O)O[C@@]12CO[C@@H]1C[C@H](O)[C@@]1(C)C(=O)[C@H](O)C3=C(C)[C@@H](OC(=O)[C@H](O)[C@@H](NC(=O)OC(C)(C)C)c4ccccc4)C[C@@](O)([C@@H](OC(=O)c4ccccc4)[C@H]21)C3(C)C the Cmax was 18.9 ng/g (male Kunming mouse; liver; oral; 20 mg/kg).
C=CS(=O)(=O)c1ccc(Nc2nc(OCC3CCCCC3)c3nc[nH]c3n2)cc1 has a Cmax of 534 ng/mL (male BALB/c mouse; plasma; intravenous; 20 mg/kg; single dose).
Nc1ncn([C@H]2C[C@H](O)[C@@H](CO)O2)c(=O)n1 gave a Cmax of 319 ng/mL (female C57BL/6 mouse; plasma; intravenous; 0.4 mg/kg).
For Cn1cc(Nc2nc(N)nc(-c3cccc(-n4ccc5cc(C6CC6)cc(F)c5c4=O)c3CO)n2)cn1, the Vd/F was 422 L (human; plasma; oral; 300 mg; single dose, fasted).
With Cc1ccc(C(=O)Nc2ccc(CN3CCN(C)CC3)c(C(F)(F)F)c2)cc1C#Cc1cnc2[nH]ncc2c1 the Vd/F was 5370 L (human; plasma; oral; 40 mg; single dose, healthy volunteers).
With Cl.[2H]C([2H])([2H])CC(=O)c1cnc(NC(=O)C2CC2)cc1Nc1cccc(-c2ncn(C([2H])([2H])[2H])n2)c1OC the Vd/F was 240 L (human; plasma; oral; 20 mg; multiple doses, once daily, fasted).
With CNC(=O)n1ccc2cc(Oc3ccnc(NC(=O)c4ccc(C5CCN(CCO)CC5)cc4)c3)c(OCCOC)cc21 the Vd/F was 14300 L (human; plasma; oral; 35 mg; single dose, fed, healthy volunteers).
CC[C@H](C)CCCCC(=O)N[C@@H](CCN)C(=O)N[C@H](C(=O)N[C@@H](CCN)C(=O)N[C@H]1CCNC(=O)[C@H]([C@@H](C)O)NC(=O)[C@H](CCN)NC(=O)[C@H](CCN)NC(=O)[C@H](CC(C)C)NC(=O)[C@@H](Cc2ccccc2)NC(=O)[C@H](CCN)NC1=O)[C@@H](C)O gave a Vd of 20.2 L (human; plasma; intravenous; 0.75 mg/kg; single dose, infusion).
With NC(=S)NN=Cc1ncccc1N the Vd/F was 205 L (human; plasma; oral; 100 mg).
